# Compounds with a hit are over-represented: about 5.9% of the library has one in this group of screens.
# GASC1 inh = inhibitors of GASC-1 (KDM4C) histone demethylase, primary screen, biochemical, single concentration HTS; 96,000 compounds, 0.15% hits; Lysine-specific demethylase 4C (Homo sapiens), Q9H3R0; GST-KDM4C 2-372, H3K9me3 peptide, LANCE TR-FRET; AID 720574, 2013; inhibition, % at 12.5 µM;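 active = mean replicate inhibition above about 25%, with at least 55% of replicates also reaching it, limit read from the data, passing the limit was not always enough; inconclusive = only one of those two conditions met; inactive = neither condition met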
# Target sequence (Q9H3R0 2-372 limits assumed): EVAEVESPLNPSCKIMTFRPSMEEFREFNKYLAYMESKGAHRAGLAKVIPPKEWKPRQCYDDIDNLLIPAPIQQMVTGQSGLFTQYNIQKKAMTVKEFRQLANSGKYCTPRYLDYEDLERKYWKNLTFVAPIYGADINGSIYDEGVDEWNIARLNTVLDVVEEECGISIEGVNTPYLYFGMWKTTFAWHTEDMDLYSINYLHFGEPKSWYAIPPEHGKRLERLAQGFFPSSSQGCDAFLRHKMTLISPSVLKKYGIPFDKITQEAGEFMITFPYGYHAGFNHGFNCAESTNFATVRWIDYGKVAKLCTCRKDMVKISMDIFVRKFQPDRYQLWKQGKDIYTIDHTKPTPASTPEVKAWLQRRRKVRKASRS
#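 Material: N-terminal GST-fused human GASC-1 (KDM4C) fragment, residues 2-372. Input: 10 nM enzyme. Incubation: enzyme reaction 30 min, then detection 60 min, both room temperature. Doses: one test concentration per compound. Read-out basis: inhibition from TR-FRET ratio decrease. Detection: LANCE TR-FRET, excitation 340 nm, emissions 618 and 671 nm.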
# IDH1 mut inh = inhibitors of IDH1 R132H reductase, primary screen, biochemical, plate reader, single point. 70,000 compounds, 0.18% hits. Isocitrate dehydrogenase [NADP] cytoplasmic (Homo sapiens), O75874. diaphorase/resazurin fluorescence, 60 min. inhibition, % at 10 µM; in the data active = inhibition above about 34%; inconclusive = no clear call, values can overlap the other calls; inactive = below about 11%;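 also: 0% = DMSO and 100% = no enzyme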
# Pf Dd2 inh = P. falciparum Dd2 growth inhibitors, primary screen, SYBR Green fluorescence, single dose replicates. 72 h; hits give low values. activity change, % at 10 µM. 94,000 compounds, 2.3% hits; in the data active = activity change below about -80%; inconclusive = no clear call, values can overlap the other calls
# T cruzi growth-1 = T. cruzi intracellular proliferation inhibitors, primary screen, cell-based, beta-gal Tulahuen parasites, NIH3T3 host, luminescence; T. cruzi beta-gal in NIH3T3, GalScreen luminescence, 90 h; 77,000 compounds, 5.9% hits; inhibition, % at 8.34 µM;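 active = mean inhibition above about 93%, with at least 55% of replicates each passing it, limit read from the data, passing the limit was not always enough; inconclusive = only one of those two conditions holds; inactive = neither condition holds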
# T cruzi growth-2 = T. cruzi intracellular proliferation inhibitors, confirmation, cell-based, NIH3T3 host, beta-gal parasite, luminescence, cherry-pick. T. cruzi beta-gal in NIH3T3, GalScreen luminescence, 90 h. shares compounds with T cruzi growth-1. inhibition, % at 8.35 µM. 5,600 compounds, 72% hits;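 active = mean replicate inhibition above about 95% and at least 55% of replicates individually reaching it, limit read from the data; inconclusive = only one of the two criteria is met; inactive = neither criterion is met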
# T cruzi growth-3 = inhibitors of intracellular T. cruzi replication, confirmation, NIH3T3 host cells, beta-gal parasites, cherry-pick, set 2 | shares compounds with T cruzi growth-1 | T. cruzi beta-gal in NIH3T3, GalScreen luminescence, 90 h | inhibition, % at 2.09 µM | 5,600 compounds, 21% hits;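 active = mean inhibition above about 95%, with at least 55% of replicates also reaching it, limit read from the data; inconclusive = meets just one of the two conditions; inactive = meets neither condition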;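 also: plate controls were neutral control median for no effect and positive control median for full effect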
# NIH3T3 tox = cytotoxicity in mouse NIH/3T3 fibroblasts, confirmation, cytotoxicity control for T. cruzi proliferation inhibitor project, cell-based, cherry-pick, single point; shares compounds with T cruzi growth-1; NIH/3T3 viability, CellTiter-Glo ATP luminescence, 90 h; cytotoxicity (signal decrease), % at 8.35 µM; 5,600 compounds, 14% hits; AID 651742, 2012;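 active = mean signal decrease across replicates above about 35% based on untreated-well scatter, with enough replicates individually passing, limit read from the data; inconclusive = no rule stated though some were filed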;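 also: 0% = median of neutral control wells and 100% = median of positive control wells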
# NIH3T3 tox 2 = NIH/3T3 fibroblast cytotoxicity, confirmation, cytotoxicity control, cell-based, cherry-pick, single point, set 2 | inhibition, % at 24.9 µM | NIH/3T3 viability, CellTiter-Glo ATP luminescence, 90 h | shares compounds with T cruzi growth-1 | 5,600 compounds, 56% hits;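 active = mean loss of cell viability signal at or above a set limit, and enough replicates individually reaching it; inconclusive = meets only the mean limit or only the replicate share; inactive = meets neither condition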;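 also: 0% = median of neutral control wells and 100% = median of positive control wells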
# * hit, by the source's call; ? = inconclusive; / = no result given.
SMILES,GASC1 inh,IDH1 mut inh,Pf Dd2 inh,T cruzi growth-1,T cruzi growth-2,T cruzi growth-3,NIH3T3 tox,NIH3T3 tox 2
COc1ccc2c3c([nH]c2c1)[C@H](CO)N(Cc1ccccc1)CC31CCN(S(=O)(=O)c2ccc(C)cc2)CC1,0,/,-54,/,/,/,/,/
Cc1ccc(S(=O)(=O)N(C)C[C@@H]2Oc3c(NC(=O)CCCCCC(=O)Nc4ccccc4N)cccc3C(=O)N([C@H](C)CO)C[C@H]2C)cc1,17,/,-61,/,/,/,/,/
CN(C)C(=O)c1cccc(-c2ccc3c(c2)[C@H]2[C@H](CCN2S(=O)(=O)c2ccccc2)[C@@H](CO)N3)c1,-1,/,-19,100*,96*,81,10,17
O=C(c1cccc(F)c1)N1CCCCN2[C@@H](CO)[C@@H](c3ccc(-c4ccccc4)cc3)[C@@H]2C1,0,/,-58,33,/,/,/,/
CCc1ccc(OCC(=O)Nc2cccnc2)c(Br)c1,/,4,/,/,/,/,/,/
COc1ccc(CCNC(=S)N2CCN(c3ncccn3)CC2)cc1OC,/,0,/,/,/,/,/,/
Cc1ccc(S(=O)(=O)N(C)C[C@H]2OCCCC[C@@H](C)Oc3ccc(NC(=O)Nc4ccc(C(F)(F)F)cc4)cc3C(=O)N([C@H](C)CO)C[C@@H]2C)cc1,-1,/,-73,/,/,/,/,/
CCOC(=O)c1c(NC(=O)CSc2nc(C)c3c(n2)CCCC3)sc2c1CCCC2,/,0,/,/,/,/,/,/
CC(C)CC#Cc1ccc2c(c1)O[C@H](CN(C)C(=O)C1CC1)[C@@H](C)CN([C@H](C)CO)S2(=O)=O,-1,/,-41,86,/,/,/,/
C[C@@H]1CN([C@H](C)CO)C(=O)c2cc(NC(=O)c3ccccc3)ccc2O[C@@H](C)CCCCO[C@@H]1CN(C)Cc1ccccc1,1,1,-66,?,108*,62,-6,35*
N#C[C@@H]1[C@H](c2ccc(C#Cc3cccc(F)c3)cc2)[C@@H](CO)N1C(=O)C1CCC1,-2,/,-43,107*,103*,108*,-7,80*
C[C@@H]1CN([C@H](C)CO)C(=O)c2cc(C3=CCCC3)cnc2O[C@@H]1CN(C)C(=O)Cc1ccncc1,0,/,-31,96*,25,-13,-9,28*
COCC(=O)NC[C@H]1[C@H](c2ccc(C3=CCCC3)cc2)[C@H](CO)N1C(C)=O,2,/,12,?,-7,0,-21,-23
CC(C)CC#Cc1ccc2c(c1)O[C@H](CN(C)C(=O)NC1CCCC1)[C@@H](C)CN([C@@H](C)CO)S2(=O)=O,-1,0,3,125*,103*,81,6,103*
O=C(CC1(O)C(=O)N(Cc2ccc(Cl)cc2)c2ccc(Cl)cc21)c1ccccn1 (stereo not given),/,6,/,/,/,/,/,/
Cc1ccc(NC(=O)COc2ccc(C(=O)Nc3ccc(F)cc3)cc2)cc1,/,0,/,/,/,/,/,/
C[C@@H]1CN([C@H](C)CO)C(=O)Cc2cc(NS(C)(=O)=O)ccc2O[C@H]1CN(C)Cc1ccc(C(F)(F)F)cc1,1,0,8,52,/,/,/,/
C[C@@H]1CN([C@@H](C)CO)C(=O)c2cc(NC(=O)Nc3ccccc3)ccc2O[C@@H](C)CCCCO[C@H]1CN(C)Cc1ccc(Cl)c(Cl)c1,6,0,-75,69,/,/,/,/
O=C([C@@H]1[C@@H](CO)[C@@H]2Cn3c(ccc(-c4ccccc4)c3=O)[C@H]1N2Cc1cccnc1)N1CCOCC1,0,/,/,97*,-16,-6,12,-7
Cc1ccc(-c2ccc3c(c2)O[C@H](CN(C)C(=O)Nc2ccc(F)cc2)[C@@H](C)CN([C@@H](C)CO)S3(=O)=O)cc1,4,1,-13,114*,103*,92,40*,96*
COc1cc(OC)c(C2=NOC(C(=O)Nc3cnn(C45CC6CC(CC(C6)C4)C5)c3)C2)cc1Cl (stereo not given),/,0,/,/,/,/,/,/
O=C(C1CCC1)N1CCCCN2[C@@H](CO)[C@@H](c3ccc(-c4ccncc4)cc3)[C@@H]2C1,-1,/,7,109*,105*,86,20,51*
O=C(C[C@@H]1CC[C@H]2[C@@H](COC[C@@H](O)CN2Cc2ccc3c(c2)OCO3)O1)Nc1ccc(-c2ccccc2)cc1,2,/,0,103*,95*,103*,-14,94*
C[C@H](CO)N1C[C@H](C)[C@@H](CN(C)S(=O)(=O)c2cccc(F)c2)Oc2ncc(C#CC3CCCC3)cc2C1=O,2,-4,-72,119*,104*,88,6,98*
COc1cccc(NC(=O)N2[C@H](CNC(C)C)[C@H](c3ccccc3)[C@@H]2CO)c1,-1,/,6,21,/,/,/,/
SMILES,GASC1 inh,IDH1 mut inh,Pf Dd2 inh,T cruzi growth-1,T cruzi growth-2,T cruzi growth-3,NIH3T3 tox,NIH3T3 tox 2
C[C@@H]1CCCCO[C@H](CN(C)S(=O)(=O)c2ccccc2)[C@H](C)CN([C@H](C)CO)C(=O)c2cc(NS(=O)(=O)c3ccc(Cl)cc3)ccc2O1,-2,2,-36,117*,100*,102*,17,4
C[C@H]1CN([C@@H](C)CO)S(=O)(=O)c2ccc(/C=C/c3ccccc3)cc2O[C@H]1CN(C)C(=O)Nc1cccc(F)c1,0,0,-33,123*,106*,103*,39*,38*
C[C@@H]1CCCCO[C@H](CN(C)Cc2ccccc2)[C@H](C)CN([C@H](C)CO)C(=O)c2cc(NC(=O)Nc3ccc4c(c3)OCO4)ccc2O1,5,1,-78,98*,106*,91,12,52*
C[C@@H]1CCCCO[C@@H](CN(C)Cc2ccc(C(F)(F)F)cc2)[C@H](C)CN([C@@H](C)CO)C(=O)c2cc(NC(=O)NC3CCCCC3)ccc2O1,-1,/,-10,?,98*,118*,11,-8
C[C@@H]1CCCCO[C@H](CN(C)C(=O)Nc2ccc(C(F)(F)F)cc2)[C@H](C)CN([C@H](C)CO)C(=O)c2cc(NS(=O)(=O)c3ccc(Cl)cc3)ccc2O1,-5,1,-61,99*,?,118*,27,18
C[C@H]1CN([C@@H](C)CO)S(=O)(=O)c2ccc(-c3ccccc3F)cc2O[C@H]1CN(C)Cc1ccncc1,4,-1,14,107*,99*,92,32,56*

# Screening results deposited in PubChem by Broad Institute.
